Data on seven compounds can be found in ChEMBL document CHEMBL4376807, “Hydroxamic Acid Derivatives of β-Carboline/Hydroxycinnamic Acid Hybrids Inducing Apoptosis and Autophagy through the PI3K/Akt/mTOR Pathways” (J Nat Prod, 2019).

pIC50: −log10 of the molar value. Active and inactive are the calls of the source. No cut-off for these calls is given here.

Experiment [1] deals with Histone deacetylase 1 (Homo sapiens, UniProt Q13547). The experiment can be described thus: Inhibition of HDAC1 (unknown origin) using Boc-Lys (Ac)-AMC as substrate incubated for 60 mins by fluorimetric assay.
Histone deacetylase 1, sequence (Q13547 whole entry): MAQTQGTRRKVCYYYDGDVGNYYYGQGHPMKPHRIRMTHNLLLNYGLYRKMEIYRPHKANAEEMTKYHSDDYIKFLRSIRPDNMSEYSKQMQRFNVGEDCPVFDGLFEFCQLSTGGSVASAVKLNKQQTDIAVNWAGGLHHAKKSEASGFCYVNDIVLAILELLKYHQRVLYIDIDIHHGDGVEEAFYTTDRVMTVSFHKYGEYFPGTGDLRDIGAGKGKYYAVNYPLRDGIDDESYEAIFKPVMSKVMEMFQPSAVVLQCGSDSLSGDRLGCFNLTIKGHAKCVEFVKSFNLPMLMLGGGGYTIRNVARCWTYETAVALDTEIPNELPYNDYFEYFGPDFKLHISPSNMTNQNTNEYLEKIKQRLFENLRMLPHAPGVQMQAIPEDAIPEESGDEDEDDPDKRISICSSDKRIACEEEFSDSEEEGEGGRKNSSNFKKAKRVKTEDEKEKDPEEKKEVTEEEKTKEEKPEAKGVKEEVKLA
Experiment [2] is described as follows: Inhibition of PI3K/AKT/mTOR signaling in human Bel7402 cells assessed as reduction in AKT phosphorylation at 20 uM after 24 to 72 hrs by Western blot analysis. It is filed as cell-based. The procedure, abridged:
(§1)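 Bel7402 cells (1.5 × 10^5/mL) treated 24 or 72 h. Lysates (0.05 mg/lane) run on 12% SDS-PAGE, transferred to nitrocellulose, blocked with 5% nonfat milk. Probed for phospho-Akt (Ser473), total Akt, phospho-mTOR, total mTOR and β-actin; HRP secondary, chemiluminescent detection. Bands quantified against vehicle control; mean ± SD of three separate assays.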

The subject of experiment [3] is Bel-7402. Put plainly: Induction of autophagy in human Bel7402 cells assessed as accumulation of autophagic vacuoles at 20 uM after 24 hrs by acridine orange staining based fluorescence microscopic method. It counts as functional, cell-based. In a few lines: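 Bel7402 cells (10 000) seeded overnight, then exposed alongside vehicle. Stained with acridine orange (1 mg/mL) for 15−20 min. Autophagic vacuoles scored by fluorescence microscopy as red versus green fluorescence at 400×. Representative images from three independent experiments.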

The nature of experiment [4]: Inhibition of PI3K/AKT/mTOR signaling in human Bel7402 cells assessed as reduction in mTOR phosphorylation at 20 uM after 24 to 72 hrs by Western blot analysis. It counts as cell-based. The procedure, abridged: as §1
The subject of experiment [5] is Bel-7402. The experiment can be described thus: Induction of apoptosis in human Bel7402 cells assessed as annexin-V positive cells at 20 uM after 72 hrs by […] relative to control. It counts as functional.
In experiment [6] the test system is HepG2. The experiment can be described thus: Antiproliferative activity against human HepG2 cells after 72 hrs by MTT assay. The note with it: HepG2, 72 h. It counts as functional, cell-based.
In experiment [7] the test system is SMMC-7721. The experiment can be described thus: Antiproliferative activity against human SMMC7721 cells after 72 hrs by MTT assay. It is filed as functional, cell-based. The following applies: SMMC-7721, 72 h.
Experiment [8] relates to Bel-7402. The experiment can be described thus: Antiproliferative activity against human Bel7402 cells after 72 hrs by MTT assay. The following applies: Bel-7402, 72 h. It counts as functional, cell-based.
The subject of experiment [9] is Huh-7. Put plainly: Antiproliferative activity against human HuH7 cells after 72 hrs by MTT assay. It counts as functional, cell-based. The following applies: Huh-7, 72 h.
For experiment [10], the target named is T1, Protein deacetylase HDAC6 (Homo sapiens, UniProt Q9UBN7).
T1 sequence (Q9UBN7 whole entry): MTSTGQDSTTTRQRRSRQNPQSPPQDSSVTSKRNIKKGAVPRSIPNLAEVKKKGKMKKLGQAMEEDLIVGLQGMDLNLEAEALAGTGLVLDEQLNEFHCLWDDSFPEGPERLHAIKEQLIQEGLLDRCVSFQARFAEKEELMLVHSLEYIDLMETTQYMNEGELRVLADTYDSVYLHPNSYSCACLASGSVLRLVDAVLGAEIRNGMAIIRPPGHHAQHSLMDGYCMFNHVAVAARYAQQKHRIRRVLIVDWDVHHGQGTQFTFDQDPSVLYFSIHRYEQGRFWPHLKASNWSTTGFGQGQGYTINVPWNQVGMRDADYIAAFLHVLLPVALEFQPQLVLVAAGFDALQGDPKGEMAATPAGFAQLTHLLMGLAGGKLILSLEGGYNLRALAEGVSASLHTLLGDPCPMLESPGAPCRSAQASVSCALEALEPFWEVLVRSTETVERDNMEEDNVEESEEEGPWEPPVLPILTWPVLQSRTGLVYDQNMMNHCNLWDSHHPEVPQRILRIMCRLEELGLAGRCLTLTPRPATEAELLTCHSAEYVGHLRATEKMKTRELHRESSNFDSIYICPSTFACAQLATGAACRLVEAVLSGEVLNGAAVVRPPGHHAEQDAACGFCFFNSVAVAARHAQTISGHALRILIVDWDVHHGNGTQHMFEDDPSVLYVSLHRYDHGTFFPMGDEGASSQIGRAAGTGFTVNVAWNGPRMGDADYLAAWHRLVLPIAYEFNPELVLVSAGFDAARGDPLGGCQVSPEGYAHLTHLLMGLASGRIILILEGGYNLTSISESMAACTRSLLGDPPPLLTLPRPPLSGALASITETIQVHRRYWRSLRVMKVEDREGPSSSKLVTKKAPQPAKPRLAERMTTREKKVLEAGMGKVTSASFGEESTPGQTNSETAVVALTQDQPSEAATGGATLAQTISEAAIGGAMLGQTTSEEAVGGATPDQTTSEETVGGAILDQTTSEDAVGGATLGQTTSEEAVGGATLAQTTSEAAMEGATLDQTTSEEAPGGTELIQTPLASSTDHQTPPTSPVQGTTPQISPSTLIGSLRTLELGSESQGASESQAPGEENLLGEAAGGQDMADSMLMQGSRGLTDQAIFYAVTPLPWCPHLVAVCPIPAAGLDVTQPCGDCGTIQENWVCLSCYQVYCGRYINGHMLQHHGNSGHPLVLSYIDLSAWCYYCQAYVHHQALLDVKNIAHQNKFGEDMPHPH
Put plainly: Inhibition of human HDAC6 using Boc-Lys (Ac)-AMC as substrate incubated for 60 mins by fluorimetric assay.

In experiment [11] the target is T2, Histone deacetylase 8 (Homo sapiens, UniProt Q9BY41).
T2 sequence (Q9BY41 whole entry): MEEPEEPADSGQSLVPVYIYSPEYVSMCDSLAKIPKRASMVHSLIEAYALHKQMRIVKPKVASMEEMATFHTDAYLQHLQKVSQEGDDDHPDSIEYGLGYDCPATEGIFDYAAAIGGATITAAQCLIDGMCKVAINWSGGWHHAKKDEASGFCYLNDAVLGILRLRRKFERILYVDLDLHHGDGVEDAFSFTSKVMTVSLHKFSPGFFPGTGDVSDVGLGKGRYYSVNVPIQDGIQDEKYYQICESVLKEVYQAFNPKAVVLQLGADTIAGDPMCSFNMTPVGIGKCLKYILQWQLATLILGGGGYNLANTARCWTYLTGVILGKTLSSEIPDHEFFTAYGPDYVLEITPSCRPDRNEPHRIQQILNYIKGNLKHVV
The experiment can be described thus: Inhibition of human HDAC8 using Boc-Lys (Ac)-AMC as substrate incubated for 60 mins by fluorimetric assay.

The species named for experiment [12] is Homo sapiens. Put plainly: Selectivity ratio of IC50 for HDAC1 (unknown origin) to IC50 for human HDAC6. In a few lines:
(§2)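 Recombinant human HDAC1, 3, 6 and 8 (fluorimetric kit) incubated with compound over a range of concentrations and Boc-Lys(Ac)-AMC substrate at 37 °C for 60 min. Reaction quenched with lysine developer; after 30 min, fluorescence read at ex 355/em 460 nm. Inhibition taken relative to control and IC50 fitted; ratios built from these IC50s.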

The target of experiment [13] is Histone deacetylase 3 (Homo sapiens, UniProt O15379). The experiment can be described thus: Inhibition of human HDAC3 using Boc-Lys (Ac)-AMC as substrate incubated for 60 mins by fluorimetric assay.
Histone deacetylase 3, sequence (O15379 whole entry): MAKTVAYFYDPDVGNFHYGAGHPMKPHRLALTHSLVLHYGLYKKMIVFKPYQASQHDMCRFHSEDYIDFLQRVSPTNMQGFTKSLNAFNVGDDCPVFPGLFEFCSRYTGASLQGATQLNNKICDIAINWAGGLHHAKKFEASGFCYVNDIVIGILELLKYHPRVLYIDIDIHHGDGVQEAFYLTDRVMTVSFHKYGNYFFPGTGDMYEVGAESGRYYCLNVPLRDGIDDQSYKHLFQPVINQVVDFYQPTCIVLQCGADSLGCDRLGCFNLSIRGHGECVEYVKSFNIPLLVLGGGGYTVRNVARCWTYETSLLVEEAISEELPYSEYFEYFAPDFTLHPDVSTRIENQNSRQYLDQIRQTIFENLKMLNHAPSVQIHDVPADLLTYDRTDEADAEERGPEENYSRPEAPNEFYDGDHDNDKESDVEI
Experiment [14] is filed under the species Homo sapiens. Put plainly: Selectivity ratio of IC50 for human HDAC3 to IC50 for human HDAC6. The procedure, abridged:
as §2

The test system of experiment [15] is Bel-7402. Put plainly: Induction of apoptosis in human Bel7402 cells assessed as increase in cleaved PARP level at 5 uM after 72 hrs by Western blot analysis. It is filed as functional, cell-based. The procedure, abridged: (§3)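 Subconfluent Bel7402 cells (1.5 × 10^5/mL) exposed to vehicle or compound for 72 h, then lysed. Lysates (0.05 mg/lane) run on 12% SDS-PAGE, transferred to nitrocellulose, blocked in 5% nonfat milk. Probed for Bax, Bcl-2, cleaved caspase-3 and cleaved PARP, with HRP secondary and chemiluminescence. Levels normalized to β-actin; three separate assays, mean ± SD.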

In experiment [16] the test system is Bel-7402. The experiment can be described thus: Induction of apoptosis in human Bel7402 cells assessed as increase in cleaved caspase-3 level at 5 uM after 72 hrs by Western blot analysis. It is filed as functional, cell-based. The procedure, abridged: as §3
Experiment [17] concerns Bel-7402. Put plainly: Induction of autophagy in human Bel7402 cells assessed as accumulation of autophagic vacuoles at 5 uM after 24 hrs by acridine orange staining based fluorescence microscopic method. It counts as functional, cell-based. In a few lines: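 Bel7402 cells (10 000) cultured overnight, then exposed to compound at 1.0 or 5.0 μM, or vehicle. Stained with 1 mg/mL acridine orange for 15−20 min, then dye removed. Red versus green fluorescence viewed by fluorescence microscopy at 400×. Representative images from three independent experiments.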

For experiment [18], the system named is Bel-7402. Put plainly: Induction of apoptosis in human Bel7402 cells assessed as annexin-V positive cells at 5 uM after 72 hrs by Annexin-V/PI staining based flow cytometry relative to control. It counts as functional. The procedure, abridged: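 Bel7402 cells (10 000) cultured overnight, then exposed to compound at 1.0 or 5.0 μM, or vehicle, for 72 h. Harvested, stained with annexin-V APC and 7-AAD for 15 min. Apoptotic percentage measured by flow cytometry (APC ex 633/em 660 nm; 7-AAD ex 488/em 647 nm). Three separate assays, mean ± SD.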

For experiment [19], the system named is Bel-7402. The experiment can be described thus: Induction of autophagy in human Bel7402 cells assessed as upregulation of LC3-2 level at 5 uM after 24 to 72 hrs by Western blot analysis. It counts as functional, cell-based. In a few lines:
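Bel7402 cells (1.5 × 10^5/mL) exposed to compound at indicated doses, or vehicle, for 24 or 72 h. Lysates (0.05 mg/lane) separated on 12% SDS-PAGE, blotted to nitrocellulose, blocked in 5% milk. Probed with anti-LC3, anti-p62 and anti-beclin-1, HRP secondary, chemiluminescent detection. Levels quantified relative to β-actin; three separate assays, mean ± SD.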

For `COc1ccc2c(c1)[nH]c1c(C)nccc12` [HARMINE], in experiment [1], the pIC50 is < 6.00. Further, the inhibition entry in experiment [2] and in [4] was “Active” in each case. The result in [3] was Active. The Activity in [5] was found to be 36.1%.

On to `COc1ccc(-c2nc(NCCCOc3ccc(/C=C/C(=O)NO)cc3)cc3c2[nH]c2ccccc23)cc1`, for which the pIC50 in [6] was 5.47; in experiment [1], 7.24; in [7], 5.39; in experiment [8], 5.40.

Turning to `COc1ccc(-c2nc(NCCCCOc3ccc(/C=C/C(=O)NO)cc3OC)cc3c2[nH]c2ccccc23)cc1`, the pIC50 is 5.28 in experiment [6]; 7.21 in [1]; 5.15 in experiment [7]; 5.21 in experiment [9]; 5.34 in experiment [8].

For the compound `COc1ccc(-c2nc(NCCCCOc3ccc(/C=C/C(=O)NO)cc3)cc3c2[nH]c2ccccc23)cc1`, the pIC50 in experiment [6] was 5.02; in [1], 6.90; in experiment [7], < 4.90; in experiment [8], 5.05.

Take `COc1ccc(-c2nc(NCCOc3ccc(/C=C/C(=O)NO)cc3OC)cc3c2[nH]c2ccccc23)cc1`: the pIC50 in experiment [6] was 5.32; in experiment [1] it was 7.49; in experiment [7], 5.40; in experiment [10] it was 7.77; in experiment [11], < 6.00; in [9] it was 5.55. In addition, the pIC50 in experiment [13] was 6.90; in experiment [8], 5.74. Also, the results for the Ratio IC50 in experiment [12] and in experiment [14] were 2 and 7 to 11, respectively.

Consider `COc1ccc(-c2nc(NCCOc3ccc(/C=C/C(=O)NO)cc3)cc3c2[nH]c2ccccc23)cc1`, for which the pIC50 was 5.24 in [6], 7.12 in experiment [1], 5.20 in [7] and 5.28 in [8].

As for `O=C(CCCCCCC(=O)Nc1ccccc1)NO` [VORINOSTAT], the outcome in experiment [15], in experiment [16], in [17] and in experiment [19] was Active. Besides, the Activity in experiment [18] was determined as 45.4%.
